The structures appear in SMILES notation. Active and inactive are the calls of the source. No cut-off for these calls is given here.

One data set addresses T1, Orexin receptor type 2 (Homo sapiens, UniProt O43614).
T1 sequence (O43614 whole entry): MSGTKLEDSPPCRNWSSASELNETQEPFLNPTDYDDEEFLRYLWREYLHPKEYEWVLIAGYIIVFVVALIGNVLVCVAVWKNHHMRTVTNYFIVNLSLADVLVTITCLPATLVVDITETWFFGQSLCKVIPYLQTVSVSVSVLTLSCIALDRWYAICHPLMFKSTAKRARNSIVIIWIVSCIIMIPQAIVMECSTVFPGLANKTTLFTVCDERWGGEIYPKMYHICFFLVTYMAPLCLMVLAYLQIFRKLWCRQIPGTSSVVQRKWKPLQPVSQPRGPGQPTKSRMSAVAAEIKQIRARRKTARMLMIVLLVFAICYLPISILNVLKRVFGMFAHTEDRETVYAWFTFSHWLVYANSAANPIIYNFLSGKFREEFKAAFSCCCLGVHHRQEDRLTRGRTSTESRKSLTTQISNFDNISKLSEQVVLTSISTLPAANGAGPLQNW
The experiment in a line: Antagonist activity at human orexin 2 receptor expressed in CHO cells assessed as inhibition of orexin-A-induced intracellular calcium level after 60 mins by FLIPR assay. The format is functional, cell-based. In general terms: Calcium assays in cells follow changes in intracellular calcium, usually with a dye or a luminescent sensor.

In data set [1] the target is Orexin receptor type 2 (Homo sapiens) (UniProt O43614). As to the kind of experiment: Antagonist activity at human orexin 2 receptor expressed in CHO cells assessed as inhibition of orexin-A-induced intracellular calcium level after 60 mins by FLIPR assay. To be noted: 1 h.
Data set [2] deals with Orexin receptor type 1 (Homo sapiens) (UniProt O43613). As to the kind of experiment: Binding affinity to human orexin 1 receptor expressed in CHO cells after 3 hrs by radioligand binding assay.
In data set [3] the test system is Liver microsome. The experiment in a line: Bioactivation of compound in human liver microsomes assessed as AUC of GSH-adduct formation at 10 uM after 60 mins by HRMS analysis relative to labetalol. To be noted: 1 h.
The test system of data set [4] is Liver microsome. The experiment in a line: Bioactivation of compound in rat liver microsomes assessed as AUC of GSH-adduct formation at 10 uM after 60 mins by HRMS analysis relative to labetalol. To be noted: 1 h.
Data set [5] can be described thus: Clearance in dog at 0.125 mg/kg, iv. The format is ADME, organism-based, Canis lupus familiaris. To be noted: in vivo. Put shortly: (§1)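 Intravenous PK in rat (2 mg/kg) and dog (0.125 or 0.5 mg/kg), vehicle 100% DMSO, n = 2. Clearance, Vdss and half-life were determined.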
The species named for a further data set is Homo sapiens. The experiment in a line: Selectivity ratio of IC50 for human orexin 1 receptor Ile408-Val mutant to IC50 for human orexin 2 receptor.
The target in data set [6] is Orexin receptor type 2 (Homo sapiens) (UniProt O43614). As to the kind of experiment: Binding affinity to human orexin 2 receptor expressed in CHO cells after 3 hrs by radioligand binding assay.
Data set [7] is described as follows: Plasma protein binding in human. Type of data set: ADME, cell-free. To be noted: read-out: PPB (converted).
A short description of data set [8]: AUC in dog at 3 mg/kg, po. To be noted: in vivo. The format is ADME, organism-based, Canis lupus familiaris.
Data set [9] can be described thus: AUC in rat at 10 mg/kg, po. The format is ADME, organism-based. To be noted: in vivo.
The nature of data set [10]: Cmax in satellite rat sleep model at 30 mg/kg, po. Type of data set: ADME, organism-based. The arrangement: dose 30 mg/kg, route oral. To be noted: in vivo. In short, it runs like this: (§2)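 Satellite rats from the sleep study were given 30 mg/kg orally as the free base in 20% Vitamin E TPGS in water (n = 3). Plasma AUC, Cmax and Tmax were measured over the sleep experiment.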

Data set [11] is described as follows: Oral bioavailability in rat at 10 mg/kg. The format is ADME, organism-based. To be noted: in vivo. Put shortly:
(§3)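 Rats were dosed orally at 10 mg/kg in 100% PEG200 (n = 2), as the free base or the hydrochloride salt. AUC, Tmax, Cmax and bioavailability (F) were derived from plasma levels.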

Data set [12] deals with Rattus norvegicus. As to the kind of experiment: Anti-insomnia activity in rat sleep model assessed as reduction of active wake at 30 mg/kg, po up to 2 hrs. Type of data set: functional, organism-based.
Data set [13] is described as follows: Plasma protein binding in dog. The format is ADME, cell-free, Canis lupus familiaris. To be noted: read-out: PPB (converted).
Data set [14] in a line: Volume of distribution at steady state in rat at 2 mg/kg, iv. Type of data set: ADME, organism-based. To be noted: in vivo, read-out: Vdss. Put shortly: as §1
Data set [15] in a line: Cmax in dog at 3 mg/kg, po. The format is ADME, organism-based, Canis lupus familiaris. More on the design: dose 3 mg/kg, route oral. To be noted: in vivo. In short, it runs like this: (§4)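 Oral dosing in dogs at 3 mg/kg as the free base in 20% Vitamin E TPGS in water (n = 2). AUC, Tmax, Cmax and oral bioavailability were determined from plasma.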
Data set [16] has as its system Rattus norvegicus. The experiment in a line: Anti-insomnia activity in rat sleep model assessed as increase in REM sleep at 30 mg/kg, po up to 2 hrs. Type of data set: functional, organism-based.
Data set [17] in a line: Half life in rat at 2 mg/kg, iv. Type of data set: ADME, organism-based. To be noted: in vivo. Put shortly:
as §1

Data set [18] in a line: Tmax in dog at 3 mg/kg, po. Type of data set: ADME, organism-based, Canis lupus familiaris. To be noted: in vivo. In short, it runs like this: as §4
A short description of data set [19]: Oral bioavailability in dog at 3 mg/kg. Type of data set: ADME, organism-based, Canis lupus familiaris. To be noted: in vivo. Put shortly:
as §4

Data set [20] in a line: AUC in satellite rat sleep model at 30 mg/kg, po. Type of data set: ADME, organism-based. To be noted: in vivo. Put shortly: as §2
Data set [21] deals with Rattus norvegicus. As to the kind of experiment: Anti-insomnia activity in rat sleep model assessed as increase in slow wave at 30 mg/kg, po up to 2 hrs. The format is functional, organism-based.
Data set [22] is filed under the species Rattus norvegicus. As to the kind of experiment: Ex vivo receptor occupancy at human OX2R expressed in transgenic rat at plasma concentration of 1 uM. The format is functional.
Data set [23] in a line: Oral bioavailability in satellite rat sleep model at 30 mg/kg. Type of data set: ADME, organism-based. To be noted: in vivo. In short, it runs like this: as §2
The nature of data set [24]: Plasma protein binding in rat. The format is ADME, cell-free. To be noted: read-out: PPB (converted).
Data set [25] is described as follows: Tmax in rat at 10 mg/kg, po. Type of data set: ADME, organism-based. To be noted: in vivo. In short, it runs like this:
as §3

A short description of data set [26]: Cmax in rat at 10 mg/kg, po. The format is ADME, organism-based. The arrangement: dose 10 mg/kg, route oral. To be noted: in vivo. Put shortly: as §3
A short description of data set [27]: Half life in dog at 0.125 mg/kg, iv. Type of data set: ADME, organism-based, Canis lupus familiaris. To be noted: in vivo. Put shortly: as §1
Data set [28] in a line: Clearance in rat at 2 mg/kg, iv. To be noted: in vivo. Type of data set: ADME, organism-based. In short, it runs like this: as §1
Data set [29] in a line: Lipophilicity, log D of the compound by HPLC analysis. Type of data set: physicochemical.
A short description of data set [30]: Apparent permeability of the compound assessed […] by cell based assay. Type of data set: physicochemical.
A short description of data set [31]: Volume of distribution at steady state in dog at 0.125 mg/kg, iv. The format is ADME, organism-based, Canis lupus familiaris. To be noted: in vivo, read-out: Vdss. In short, it runs like this: as §1
Data set [32] is described as follows: Tmax in satellite rat sleep model at 30 mg/kg, po. To be noted: in vivo. Type of data set: ADME, organism-based. Put shortly: as §2
For data set [33], the species on record is Rattus norvegicus. As to the kind of experiment: Ex vivo receptor occupancy at human OX2R expressed in transgenic rat at plasma concentration of 0.35 uM. Type of data set: functional.

Consider `C[C@@H]1CCN(c2ncc(C(F)(F)F)c(Cl)n2)CCN1C(=O)c1ccccc1-n1nccn1`, for which the IC50 (on Orexin receptor type 2; in [1]) was 88 nM in each case. Also, the Ki – broadly, a measure of affinity in units of concentration, obtained from inhibition or displacement – in data set [2] was 5.1 nM.

As for `Cc1ccc(-n2nccn2)c(C(=O)N2CCN(c3nc4cc(Cl)ccc4o3)CC[C@H]2C)c1` [SUVOREXANT], the Activity in the data set with Liver microsome [3] and in the data set on Liver microsome [4] was above 95% in each case.

Turning to `Cc1ccc(-n2nccn2)c(C(=O)N2CCN(c3ncc(Cl)c(C)n3)CC[C@H]2C)c1`, in [5], the clearance (as a rule, the volume of plasma or blood freed of the substance per unit of time) is 9 mL/min/kg. Moreover, the IC50 (on Orexin receptor type 2; in [1]) was 20 nM throughout. For the same compound, the affinity in data set [2], expressed as Ki, was 6.1 nM.

Regarding `COc1ncc(C(F)(F)F)c(N2CC[C@@H](C)N(C(=O)c3ccccc3-n3nccn3)CC2)n1`, at Orexin receptor type 2, the IC50 (commonly the concentration at which inhibition is half-maximal) worked out at 245 nM. Also, in the data set listed under Homo sapiens, the Ratio IC50 came to 7.

For the compound `Cc1cnc(Cl)nc1N1CC[C@@H](C)N(C(=O)c2ccccc2-n2nccn2)CC1`, at Orexin receptor type 2, the IC50 was determined as 42 nM. The inhibitory constant (Ki) in data set [6] is 2.6 nM; in data set [2], 760 nM.

Regarding `COc1nc(N2CC[C@@H](C)N(C(=O)c3cc(C)ccc3-n3nccn3)CC2)ncc1C(F)(F)F`, the values for the fraction unbound in data set [7], in [13] and in data set [24] were 0.04, 0.005 and 0.05, respectively. Besides, the AUC – broadly, concentration integrated over time – came out at 9.9 µM·h in data set [8], 0.6 µM·h in data set [9] and 5.5 µM·h in [20]. Besides, the highest concentration (Cmax) (usually the peak of the concentration-time curve) was 2500 nM in [10], 2300 nM in data set [15] and 200 nM in data set [26]. Besides, the bioavailability (in general, dose-corrected exposure relative to a reference, in per cent) came out at 8% in data set [11], 23% in data set [19] and 19% in data set [23]. In addition, the outcome in the data set on Rattus norvegicus [12], with Rattus norvegicus [16] and in the data set with Rattus norvegicus [21] was Active. Also, the Vd in data set [14] was 2.5 L/kg; in data set [31] it was 0.4 L/kg. The figures for the half-life in data set [17] and in data set [27] were 1.1 h and 2.4 h, respectively. Moreover, the clearance turned out to be 3 mL/min/kg in data set [5] and 37 mL/min/kg in data set [28]. The time of peak concentration (Tmax) (commonly the time at which the peak concentration occurs) in [18] was 0.6 h; in data set [25], 3 h; in data set [32] it was 0.8 h. Further, the IC50 (on Orexin receptor type 2; in [1]) was 27 nM each time. Besides, the Activity in the data set listed under Rattus norvegicus [22] is on record as 83%. Besides, the pH-dependent lipophilicity (logD) (commonly lipophilicity at a set pH, counting ionised and neutral species) in data set [29] was found to be 3.4. For the same compound, the Papp (usually a coefficient for how fast a substance crosses the barrier) in data set [30] stood at 28 ×10⁻⁶ cm/s. The compound further gave an inhibition constant (Ki) in data set [2] of 1.5 nM.

As for `Cc1ncc(C)c(N2CC[C@@H](C)N(C(=O)c3ccccc3-n3nccn3)CC2)n1`, the half-maximal inhibitory concentration (IC50) on Orexin receptor type 2 worked out at 82 nM. Also, the Ki in data set [2] is 3600 nM.

Consider `Cc1nc(N2CC[C@@H](C)N(C(=O)c3ccccc3-n3nccn3)CC2)ncc1C(F)(F)F`, for which the clearance in [5] turned out to be 5 mL/min/kg. The IC50 (at Orexin receptor type 2; in [1]) was 19 nM each time. For the same compound, in [2], the inhibition constant (Ki) turned out to be 11 nM.

For `C[C@@H]1CCN(c2ncc3cc(F)ccc3n2)CCN1C(=O)c1ccccc1-n1nccn1`, in data set [10], the maximum concentration (Cmax) worked out at 2000 nM. In addition, the outcome in the data set on Rattus norvegicus [12], in the data set on Rattus norvegicus [16] and with Rattus norvegicus [21] was Active. This compound also had a clearance in data set [5] of 3 mL/min/kg. This compound showed an Activity in the data set filed under Rattus norvegicus [33] of 90%. In [20], this compound yielded an AUC of 4.5 µM·h. Moreover, the Tmax in [32] was found to be 1.3 h.

Values taken from ChEMBL document CHEMBL3621132, “Discovery of diazepane amide DORAs and 2-SORAs enabled by exploration of isosteric quinazoline replacements” (Bioorg Med Chem Lett, 2015).
